Assay results taken from ChEMBL document CHEMBL3244385, “Antitumor anthracycline antibiotics. Structure-activity and structure-cardiotoxicity relationships of rubidazone analogues” (J Med Chem, 1978).

Columns and labels:
Rattus norvegicus [1] = organism: Rattus norvegicus; assay: Cardiotoxicity in rat ECG model; conditions: in vivo
P388 [2] = assay: In vivo antitumor activity against mouse P388 cells allografted in BDF/CDF mouse assessed as host survival time at 2 mg/kg, ip administered on days 1 to 9 relative to control; assay type: functional; conditions: route intraperitoneal
Summary of the method: (§1)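 P-388 lymphocytic leukemia, 10⁶ cells injected ip into BDF or CDF mice on day 0; drug given ip daily on days 1-9 at the stated dose. Read-out T/C: average survival time of treated mice as percent of untreated controls. Assays run by NCI Drug Research and Development Program.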

P388 [3] = assay: In vivo antitumor activity against mouse P388 cells allografted in BDF/CDF mouse assessed as host survival time at 0.5 mg/kg, ip administered on days 1 to 9 relative to control; assay type: functional; conditions: route intraperitoneal
Summary of the method: as §1

Calf thymus DNA = assay: Binding affinity to calf thymus DNA assessed as change in melting temperature at 5 uM by spectrophotometer analysis; assay type: nucleic-acid assay; conditions: Bos taurus
Summary of the method: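 Drug dissolved in Me2SO, diluted with buffer, then mixed with calf thymus DNA. Final mix: 0.01 M phosphate pH 7, 5×10^-5 M DNA, 5×10^-6 M drug, 10^-5 M EDTA, 5% Me2SO. Absorbance at 259 nm recorded every 30 s while heating at 18 °C/h. Tm is the midpoint of the corrected curve; the shift is taken against DNA alone.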

P388 [4] = assay: In vivo antitumor activity against mouse P388 cells allografted in BDF/CDF mouse assessed as host survival time at 16 mg/kg, ip administered on days 1 to 9 relative to control; assay type: functional; conditions: route intraperitoneal
Summary of the method: as §1

L1210 [5] = assay: Inhibition of DNA synthesis in mouse L1210 cells; assay type: functional; conditions: read-out: ED50 (the source's name)
P388 [6] = assay: In vivo antitumor activity against mouse P388 cells allografted in BDF/CDF mouse assessed as host survival time at 0.125 mg/kg, ip administered on days 1 to 9 relative to control; assay type: functional; conditions: route intraperitoneal
Summary of the method: as §1

Rattus norvegicus [7] = organism: Rattus norvegicus; assay: Cardiotoxicity in rat ECG model relative to adriamycin; conditions: in vivo
P388 [8] = assay: In vivo antitumor activity against mouse P388 cells allografted in BDF/CDF mouse assessed as host survival time at 8 mg/kg, ip administered on days 1 to 9 relative to control; assay type: functional; conditions: route intraperitoneal
Summary of the method: as §1

[9] = Partition coefficient, log P of the compound; assay type: physicochemical; conditions: octanol/water
L1210 [10] = assay: Inhibition of RNA synthesis in mouse L1210 cells; assay type: functional; conditions: read-out: ED50 (the source's name)
P388 [11] = assay: In vivo antitumor activity against mouse P388 cells allografted in BDF/CDF mouse assessed as host survival time at 4 mg/kg, ip administered on days 1 to 9 relative to control; assay type: functional; conditions: route intraperitoneal
Summary of the method: as §1

P388 [12] = assay: In vivo antitumor activity against mouse P388 cells allografted in BDF/CDF mouse assessed as host survival time at 1 mg/kg, ip administered on days 1 to 9 relative to control; assay type: functional; conditions: route intraperitoneal
Summary of the method: as §1

P388 [13] = assay: In vivo antitumor activity against mouse P388 cells allografted in BDF/CDF mouse assessed as host survival time at 0.25 mg/kg, ip administered on days 1 to 9 relative to control; assay type: functional; conditions: route intraperitoneal
Summary of the method: as §1

[14] = Dissociation constant, pKa of Ar-COOH group of the compound; assay type: physicochemical
[15] = Half life in 0.01 M phosphate buffer at 10 uM at pH 7.4 at 50 degC; assay type: physicochemical
Summary of the method: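 Drug at 1×10^-5 M in 0.01 M phosphate, pH 7.4, 50 °C, no DNA. Absorbance followed continuously for 3 h at a drug-specific wavelength (345 or 259 nm). Buffer baseline subtracted. Data fit to A = ΣA0 + c·e^(-kt), with ΣA0 the absorbance of daunorubicin plus the […], and t1/2 derived from the fit.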

COc1ccc(C(=O)N/N=C(\C)[C@]2(O)Cc3c(O)c4c(c(O)c3[C@@H](O[C@H]3C[C@H](N)[C@H](O)[C@H](C)O3)C2)C(=O)c2c(OC)cccc2C4=O)cc1.Cl
MCCD (Rattus norvegicus [1]): 24 mg/kg | T/C (P388 [2]): 174% | T/C (P388 [3]): 136% | ΔTm (Calf thymus DNA): 10.9 °C | T/C (P388 [4]): 59% | EC50 (L1210 [5]): 3100 nM | T/C (P388 [6]): 119% | Ratio (Rattus norvegicus [7]): 1.8 | T/C (P388 [8]): 183% | logP [9]: 1.02 | EC50 (L1210 [10]): 1600 nM | T/C (P388 [11]): 211% | T/C (P388 [12]): 158% | T/C (P388 [13]): 129% | pKa [14]: 4.47

CCCCOc1ccc(C(=O)N/N=C(\C)[C@]2(O)Cc3c(O)c4c(c(O)c3[C@@H](O[C@H]3C[C@H](N)[C@H](O)[C@H](C)O3)C2)C(=O)c2c(OC)cccc2C4=O)cc1.Cl
MCCD (Rattus norvegicus [1]): >= 48 mg kg-1 | T/C (P388 [2]): 179% | T/C (P388 [3]): 151% | ΔTm (Calf thymus DNA): 10.2 °C | T/C (P388 [4]): 54% | EC50 (L1210 [5]): 3200 nM | T/C (P388 [6]): 115% | Ratio (Rattus norvegicus [7]): >= 3.4 | T/C (P388 [8]): 72% | logP [9]: 2.65 | EC50 (L1210 [10]): 1400 nM | T/C (P388 [11]): 127% | T/C (P388 [12]): 152% | T/C (P388 [13]): 143% | pKa [14]: 4.23

COc1cccc2c1C(=O)c1c(O)c3c(c(O)c1C2=O)C[C@@](O)(/C(C)=N/NC(=O)c1ccc(O)cc1)C[C@@H]3O[C@H]1C[C@H](N)[C@H](O)[C@H](C)O1.Cl
MCCD (Rattus norvegicus [1]): 20 mg/kg | T/C (P388 [2]): 160% | T/C (P388 [3]): 157% | ΔTm (Calf thymus DNA): 11.5 °C | T/C (P388 [4]): 111% | EC50 (L1210 [5]): 3600 nM | T/C (P388 [6]): 115% | Ratio (Rattus norvegicus [7]): 1.5 | T/C (P388 [8]): 181% | logP [9]: 0.37 | EC50 (L1210 [10]): 1900 nM | T/C (P388 [11]): 161% | T/C (P388 [12]): 145% | T/C (P388 [13]): 111% | pKa [14]: 4.52

COc1cccc2c1C(=O)c1c(O)c3c(c(O)c1C2=O)C[C@@](O)(/C(C)=N/NC(=O)c1ccc(N(C)C)cc1)C[C@@H]3O[C@H]1C[C@H](N)[C@H](O)[C@H](C)O1.Cl
MCCD (Rattus norvegicus [1]): 12 mg/kg | T/C (P388 [2]): 181% | T/C (P388 [3]): 154% | ΔTm (Calf thymus DNA): 10.7 °C | T/C (P388 [4]): 89% | EC50 (L1210 [5]): 2600 nM | T/C (P388 [6]): 94% | Ratio (Rattus norvegicus [7]): 0.8 | T/C (P388 [8]): 136% | logP [9]: 1.22 | EC50 (L1210 [10]): 2500 nM | T/C (P388 [11]): 172% | T/C (P388 [12]): 154% | T/C (P388 [13]): 111% | half-life at 10 µM [15]: 9.23 h | pKa [14]: 4.97

COc1cccc2c1C(=O)c1c(O)c3c(c(O)c1C2=O)C[C@@](O)(/C(C)=N/NC(=O)c1cccc([N+](=O)[O-])c1)C[C@@H]3O[C@H]1C[C@H](N)[C@H](O)[C@H](C)O1.Cl
MCCD (Rattus norvegicus [1]): 32 mg/kg | T/C (P388 [2]): 172% | T/C (P388 [3]): 130% | ΔTm (Calf thymus DNA): 10.5 °C | T/C (P388 [4]): 72% | EC50 (L1210 [5]): 3200 nM | T/C (P388 [6]): 125% | Ratio (Rattus norvegicus [7]): 2.3 | T/C (P388 [8]): 202% | logP [9]: 0.76 | EC50 (L1210 [10]): 2300 nM | T/C (P388 [11]): 190% | T/C (P388 [12]): 146% | T/C (P388 [13]): 130% | pKa [14]: 3.46

COc1cccc2c1C(=O)c1c(O)c3c(c(O)c1C2=O)C[C@@](O)(/C(C)=N/NC(=O)c1ccc(Cl)c(Cl)c1)C[C@@H]3O[C@H]1C[C@H](N)[C@H](O)[C@H](C)O1.Cl
MCCD (Rattus norvegicus [1]): 40 mg/kg | T/C (P388 [2]): 175% | T/C (P388 [3]): 157% | ΔTm (Calf thymus DNA): 11 °C | T/C (P388 [4]): 54% | EC50 (L1210 [5]): 2100 nM | T/C (P388 [6]): 117% | Ratio (Rattus norvegicus [7]): 2.8 | T/C (P388 [8]): 81% | logP [9]: 2.46 | EC50 (L1210 [10]): 1700 nM | T/C (P388 [11]): 163% | T/C (P388 [12]): 166% | T/C (P388 [13]): 137% | pKa [14]: 3.62
